Data: ChEMBL document CHEMBL1141214, “Use of structure-based drug design approaches to obtain novel anthranilic acid acyl carrier protein synthase inhibitors” (J Med Chem, 2005)
Converted amounts (≈) assume the structure as drawn. “And” between values parts separate entries of the source, which are not always exact repeats. Identical values can stand only once.

Experiments:
Staphylococcus aureus = assay: Inhibitory activity against methicillin-resistant Staphylococcus aureus MRSA; assay type: functional
In short: (§1)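 Broth microdilution per NCCLS in Mueller-Hinton II broth; serial compound dilutions inoculated to 10⁵ CFU/mL, incubated 18–22 h at 35 °C in ambient air. MIC taken as lowest concentration completely inhibiting visible growth (unaided eye).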

Escherichia coli = assay: Inhibitory activity against Escherichia coli; assay type: functional
In short: (§2)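 Broth microdilution per NCCLS in Mueller-Hinton II broth; serial dilutions in microtiter wells, inoculum 10⁵ CFU/mL, 100 μL final. Incubated 18–22 h at 35 °C in ambient air. MIC taken as lowest concentration giving complete visible growth inhibition by unaided eye.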

Candida albicans = assay: Inhibitory activity against Candida albicans; assay type: functional; in short: as §2
Streptococcus pneumoniae = assay: Inhibitory activity against penicillin-resistant Streptococcus pneumoniae penR; assay type: functional; in short: as §1
[1] = biological target: T1, Holo-[acyl-carrier-protein] synthase (Bacillus subtilis (strain 168), UniProt P96618); assay: Inhibitory activity against Bacillus subtilis AcpS by HTRF assay
T1 sequence (P96618 whole entry): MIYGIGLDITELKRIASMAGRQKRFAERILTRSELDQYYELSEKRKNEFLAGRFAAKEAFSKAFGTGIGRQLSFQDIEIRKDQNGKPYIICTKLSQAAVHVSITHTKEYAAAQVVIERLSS

Bacillus subtilis = assay: Inhibitory activity against Bacillus subtilis 168; assay type: functional; in short: as §2
Enterococcus faecalis = assay: Inhibitory activity against vancomycin-resistant Enterococcus faecalis VRE; assay type: functional; in short: as §1

Compound	MIC (Staphylococcus aureus) [µg/mL]	MIC (Escherichia coli) [µg/mL]	MIC (Candida albicans) [µg/mL]	MIC (Streptococcus pneumoniae) [µg/mL]	IC50 [1]	MIC (Bacillus subtilis) [µg/mL]	MIC (Enterococcus faecalis) [µg/mL]
C/C(=C\c1ccc(Cl)cc1)C(=O)Nc1cc(Cl)ccc1C(=O)O	32 (≈ 91.4 µM)	> 128	> 128	32 (≈ 91.4 µM)	32.3 µM	32 (≈ 91.4 µM)	64 (≈ 183 µM)
NS(=O)(=O)c1cc(C(=O)O)c(NCc2ccco2)cc1Cl [FUROSEMIDE]	–	–	–	–	12.7 µM	–	–
CC(Cc1ccccc1)C(=O)Nc1ccc(Cl)cc1C(=O)O (configuration not stated)	–	–	–	–	2.83 µM and 2.8 µM	–	–
CSC(Cc1ccc(Cl)cc1)C(=O)Nc1ccc(Cl)cc1C(=O)O (configuration not stated)	64 (≈ 167 µM)	> 128	> 128	64 (≈ 167 µM)	1.43 µM and 1.4 µM	64 (≈ 167 µM)	128 (≈ 333 µM)
O=C(O)c1cc(Cl)ccc1NC(=O)c1cccc2c1-c1ccccc1C2=O	–	–	–	–	0.821 µM and 0.82 µM	–	–
